Screening results (PubChem)
A selection: hits, their analogues and other compounds. The true share with any hit is near 4.4%.
Calb FLC: C. albicans growth modulation with fluconazole. 300,000 tested, 0.57% active. growth inhibition, % (no concentration beside the values). C. albicans CaCi-2 (fluconazole-resistant clinical isolate) + fluconazole, Alamar Blue growth, 48 h;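 active = growth inhibition above about 58% in most replicates, limit read from the data, passing the limit was not always enough; inconclusive = exactly half the replicates above a set limit; inactive = most replicates below a set limit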;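 also: all wells also contain fluconazole at 8 µg/ml as a sub-toxic cotreatment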
HSF1 inh: HSF1 inhibition. NIH3T3-HGL HSE-luciferase, MG132-induced, luminescence 8 h; hits give low values. activity change, negative = inhibition, % at 7.5 µM (by protocol). 300,000 tested, 0.77% active. AID 2098;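 active = more than half of replicate wells show activity change below -50%, luminescence cut by over half; inconclusive = some wells, but at most half, below -50%; inactive = no replicate well below -50%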;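 also: luciferase reports HSF-1 transcriptional activity via heat shock element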
HSF-1 act: increases HSF-1 driven luciferase reporter signal. NIH3T3-HGL HSF-1 luciferase reporter, MG132, 8 h; 100% = twice DMSO control signal. activation, % at 9 µM. 300,000 tested, 1.7% active. AID 504408;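 active = mean replicate activation of at least 50% with a set share of replicates each reaching 50%; inconclusive = only one of those two conditions met; inactive = mean below 50% and too few replicates reaching it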
HIF act: HIF pathway transcriptional activation; U2OS HRE-luciferase reporter, luminescence; normalized: DMSO 0%, desferrioxamine 100%; activation, % at 7.5 µM (by protocol); 300,000 tested, 0.32% active; AID 1910;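 active = mean activation of at least 10% of the iron chelator positive control signal, with at least half of replicates also reaching 10%; inconclusive = mean and replicate majority disagree about reaching 10%; inactive = mean and most replicates under 10%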
T cruzi inh: T. cruzi replication inhibition. 300,000 tested, 1.4% active. inhibition, % (test concentration not listed). T. cruzi beta-gal in NIH3T3, luminescence, 90 h;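 active = mean inhibition across valid replicates above about 55%, limit read from the data; inconclusive = mean below that limit but half or more replicates reach it; inactive = mean below it, under half of replicates reach it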;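 also: signal also drops with host cell toxicity which is not excluded here; higher percent means less beta-gal luminescence so fewer parasites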
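Read-out: Parasite load inhibition, % | Test system: Mouse NIH/3T3 fibroblasts infected with β-gal-expressing T. cruzi Tulahuen C4 | Amount: 5,000 cells/well | Medium: DMEM, 2% fetal bovine serum | Signal: GalScreen β-gal luminescence, detergent lysis, 60 min | Timing: 3 h attach, ≥90 h co-culture | Also added: Tulahuen C4 trypomastigotes, 5000/well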
Large screens that a line does not name were inactive.

COc1cc2c(cc1NC(=O)CSc1nc3ccc(C)cc3[nH]1)oc1ccccc12	HSF-1 act 74
COCCNC(=O)c1cc(-c2cccs2)on1	HIF act 30
CCOC(=O)c1cncc(C(=O)O)c1	none
c1ccc(Nc2nc(-c3ccccc3)ns2)cc1	HSF-1 act 59
COc1cccc(C2c3c(C)nn(-c4ccc([N+](=O)[O-])cc4)c3N=C3C(=O)Nc4ccccc4N32)c1 (stereo not given)	T cruzi inh 63
CC(C)NCC(O)COCCOc1ccc(Br)cc1 (stereo not given)	T cruzi inh 63
CCN(CC(=O)N1CCOCC1)S(=O)(=O)c1cc(Cl)ccc1Cl	none
CC(C)c1ccc(N(C(=O)CNC(=O)c2ccco2)C(C(=O)NC2CCCC2)c2cccnc2)cc1 (stereo not given)	none
O=C(CN(C(=O)c1cc2c(s1)CCC2)C1CCCC1)NCc1cccs1	none (no result: HSF1 inh, HSF-1 act)
O=C(O)C(Cc1ccccc1)N1C(=O)C2CCCCC2C1=O (stereo not given)	none
CCCn1c(NC(=O)c2ccc(F)cc2)nc2ccccc21	T cruzi inh 84
COc1ccc(CNC(=O)c2nc(S(=O)(=O)Cc3ccccc3)ncc2Cl)cc1	HSF-1 act 248
COc1cc(/C=N/NC(=O)Cc2cccs2)c([N+](=O)[O-])cc1OC	none
[O-]/C(=C(\C(=S)Nc1cccc2ccccc12)[n+]1ccccc1)c1cccs1	HIF act 54.6
Cc1cc(NC(=O)CCN2C(=O)C3C4CCC(C4)C3C2=O)c(C)cc1Br (stereo not given)	none
Cc1cc(Cl)c(OCCCCNC(C)(C)C)c(Br)c1	none
O=C(COC(=O)C1=COCCO1)Nc1ccc2c(c1)OCO2	HSF1 inh -63
CC1CCN(CC(O)COCCOc2ccc(Br)cc2)CC1 (stereo not given)	none
COc1cccc(NC(=O)CSC(N)=O)c1	none
O=C(c1cc(Br)c[nH]1)N1CCCCC1	none
COc1ccc(CCN(C)C(=O)CNC(=O)c2ccc3c(c2)OCO3)cc1OC	none
Cc1cc(C)c(S(=O)(=O)N2CCC(C(=O)NCc3ccco3)CC2)c(C)c1	Calb FLC inconclusive, HSF-1 act 54
CC(Sc1nncs1)C(=O)Nc1ccc2c(c1)OCO2 (stereo not given)	none
CCn1c(=O)c(C(=O)NCc2cccnc2)c(O)c2ccccc21	Calb FLC 94
COc1cccc(C(=O)N/N=C/C(Br)=C/c2ccccc2)c1	HSF-1 act 56
O=C(Cc1ccccc1)N/N=C/c1cc(Br)cc(Cl)c1O	Calb FLC 114
c1ccc(Nc2ccccn2)cc1	none
COc1ccc(COC(=O)c2ccc(S(=O)(=O)N3CCC(C)CC3)cc2)cc1	none
COc1ccc(NC(=O)C(=O)Nc2cccc3cccnc23)cc1OC	none
COc1ccc(OC)c(N(CC(=O)Nc2ccccc2)S(C)(=O)=O)c1	HSF1 inh -65
CCCCNC(=O)/C(=C/c1ccco1)NC(=O)c1ccco1	none
O=C(Nc1ccc(C(F)(F)F)cc1)N1CCN(c2ccnc3cc(Cl)ccc23)CC1	T cruzi inh 68.5
COc1ccc(C2c3ccc(O)cc3Oc3ncn(Cc4ccccc4)c(=N)c32)cc1OC (stereo not given)	none
Cc1ccc(NC2=NCC(=O)N2Cc2cccs2)cc1C	none
Cc1cc(C)n(CC(O)COc2ccc(Cl)cc2)n1 (stereo not given)	HSF-1 act 50
Cc1ccc2nc(-c3ccncc3)c(NC3CCCCC3)n2c1	HIF act 452.0, T cruzi inh 60.3
NC(=O)[C@@H]1CC2(CC(c3cccc(NC(=O)CC(c4ccccc4)c4ccccc4)c3)=NO2)CN1C(=O)c1ccc(Cl)cc1 (stereo not given in full)	T cruzi inh 57
CCc1cc2c(NCc3ccccc3)nc(C)nc2s1	none
Cc1ccc(S(=O)(=O)CC(=O)Nc2ccc3nc(C)sc3c2)cc1	none
CC1(C)Cc2c(C#N)c(SCCOc3ccccc3)nc(N3CCOCC3)c2CO1	T cruzi inh 69
Cc1cccc(NC(=O)CCCCC(=O)Nc2cccc(C)c2)c1	none (no result: T cruzi inh)
C=C(C)CSc1nc2sc3c(c2c(=O)n1C1CCCCC1)CCN(C)C3	T cruzi inh 59
COc1ccc(-n2ncc3c(NCCCN4CCOCC4)ncnc32)cc1	HSF1 inh -55
Cc1cc(/C=C\c2ccccc2)nc2ccccc12	none
COc1ccc(NC(=O)c2[nH]c(C)c(C(C)=O)c2C)cc1S(=O)(=O)Nc1ccc(Br)cc1	HSF-1 act 89, T cruzi inh 56
